The source made the active and inactive calls.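 The calls were made as follows: active = inhibition of 30% or more at any tested concentration; inactive = the rest.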
Molecular target: Aminopeptidase N (Plasmodium falciparum (isolate 3D7)) (UniProt O96935)
Assay: inhibition of P. falciparum M1 alanyl aminopeptidase – biochemical, QFRET, fluorogenic H-Leu-NHMec substrate, set 3, dose response (AID 624163)
Conditions: purified rPFM1AAP, H-Leu-NHMec fluorogenic substrate cleavage; for inhibition: at 100 µM (top of the series)
How it was run: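 Assay system – purified recombinant Plasmodium falciparum M1 alanyl aminopeptidase (rPfM1AAP) · Quantity – rPfM1AAP enzyme at 5 µg/mL final · Also added – fluorogenic substrate H-Leu-NHMec at 0.1 mM final · Compound dosing – ten twofold doses, 0.2–100 µM · Times – enzyme-substrate-compound incubation 90 min at room temperature · Signal – fluorescence of released NHMec, excitation 370 nm, emission 460 nm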

Chain of Aminopeptidase N (Plasmodium falciparum (isolate 3D7)) (O96935 whole entry, looked up): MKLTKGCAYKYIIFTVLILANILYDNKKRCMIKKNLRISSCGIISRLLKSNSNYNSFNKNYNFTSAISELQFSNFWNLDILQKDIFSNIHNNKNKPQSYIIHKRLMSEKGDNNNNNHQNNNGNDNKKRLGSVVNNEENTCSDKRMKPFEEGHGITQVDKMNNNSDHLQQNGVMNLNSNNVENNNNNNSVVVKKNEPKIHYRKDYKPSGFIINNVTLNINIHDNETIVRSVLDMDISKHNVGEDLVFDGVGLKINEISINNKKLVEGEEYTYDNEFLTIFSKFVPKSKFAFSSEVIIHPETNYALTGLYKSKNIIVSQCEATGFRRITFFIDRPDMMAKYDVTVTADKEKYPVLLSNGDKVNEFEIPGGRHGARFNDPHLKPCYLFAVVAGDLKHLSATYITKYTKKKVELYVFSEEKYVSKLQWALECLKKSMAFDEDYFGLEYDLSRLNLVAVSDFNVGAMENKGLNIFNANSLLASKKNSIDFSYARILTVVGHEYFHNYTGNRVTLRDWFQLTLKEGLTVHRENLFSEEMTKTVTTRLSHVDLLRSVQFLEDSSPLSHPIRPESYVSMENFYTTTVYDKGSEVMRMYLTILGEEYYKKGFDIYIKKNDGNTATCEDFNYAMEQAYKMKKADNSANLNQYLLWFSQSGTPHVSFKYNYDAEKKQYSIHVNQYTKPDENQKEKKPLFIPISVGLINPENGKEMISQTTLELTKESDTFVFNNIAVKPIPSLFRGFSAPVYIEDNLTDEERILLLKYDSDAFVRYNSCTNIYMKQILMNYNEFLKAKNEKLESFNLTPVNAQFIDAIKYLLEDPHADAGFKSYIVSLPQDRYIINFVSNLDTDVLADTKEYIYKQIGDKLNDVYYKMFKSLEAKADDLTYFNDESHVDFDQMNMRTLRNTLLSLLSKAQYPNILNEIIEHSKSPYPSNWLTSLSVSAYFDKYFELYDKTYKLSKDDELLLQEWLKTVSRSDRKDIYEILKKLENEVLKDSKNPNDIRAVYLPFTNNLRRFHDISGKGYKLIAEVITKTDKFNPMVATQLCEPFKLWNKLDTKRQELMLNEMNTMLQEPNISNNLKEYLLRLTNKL

SMILES	IC50 [µM]	inhibition
O=C(NCc1cccc(F)c1)C1CCN(S(=O)(=O)c2ccc(Cl)s2)CC1	3.98	
O=C(NCc1cccc(F)c1)C1CCN(S(=O)(=O)c2sccc2Br)CC1	29.8	
O=C(NCc1cccc(F)c1)C1CCN(S(=O)(=O)c2ccc(Br)cc2)CC1	11.2	
O=C(Nc1ccc2c(c1)OCO2)C1CCN(S(=O)(=O)c2ccc(Br)s2)CC1		inactive
O=C(NCc1ccccc1F)C1CCN(S(=O)(=O)c2cc(Br)c(Br)s2)CC1		inactive
O=C(NCCc1ccc2c(c1)OCO2)C1CCN(S(=O)(=O)c2ccc(Br)s2)CC1		inactive
O=C(NCCc1ccc2c(c1)OCO2)C1CCN(S(=O)(=O)c2cc(Br)c(Br)s2)CC1		inactive
O=C(NCc1ccc(F)cc1)C1CCN(S(=O)(=O)c2cc(Br)c(Br)s2)CC1		inactive
O=C(NCc1ccc2c(c1)OCO2)C1CCN(S(=O)(=O)c2ccc(Br)cc2)CC1	7.44	
O=C(NCc1cccc(F)c1)C1CCN(S(=O)(=O)c2ccc(Br)s2)CC1	2.18	
O=C(NCc1cccc(F)c1)C1CCN(S(=O)(=O)c2cc(Br)c(Br)s2)CC1		inactive
O=C(NCc1ccccc1F)C1CCN(S(=O)(=O)c2ccc(Br)s2)CC1	2.53	
O=C(NCc1ccc2c(c1)OCO2)C1CCN(S(=O)(=O)c2sccc2Br)CC1	34.3	
O=C(NCCc1ccc2c(c1)OCO2)C1CCN(S(=O)(=O)c2ccc(Cl)s2)CC1		inactive
O=C(NCc1ccc(F)cc1)C1CCN(S(=O)(=O)c2sccc2Br)CC1	69.2	
O=C(NCCc1ccc2c(c1)OCO2)C1CCN(S(=O)(=O)c2sccc2Br)CC1		inactive
O=C(Nc1ccc2c(c1)OCO2)C1CCN(S(=O)(=O)c2ccc(Cl)s2)CC1		inactive
O=C(NCc1ccc2c(c1)OCO2)C1CCN(S(=O)(=O)c2ccc(Cl)s2)CC1	2.83	
O=C(NCc1ccc(F)cc1)C1CCN(S(=O)(=O)c2ccc(Br)cc2)CC1	28	
O=C(NCc1ccccc1F)C1CCN(S(=O)(=O)c2ccc(Br)cc2)CC1	12.7	
O=C(NCc1ccccc1F)C1CCN(S(=O)(=O)c2sccc2Br)CC1	33.7	
O=C(NCc1ccc2c(c1)OCO2)C1CCN(S(=O)(=O)c2cc(Br)c(Br)s2)CC1		inactive
O=C(NCc1ccc2c(c1)OCO2)C1CCN(S(=O)(=O)c2ccc(Br)s2)CC1	1.22	
O=C(Nc1ccc2c(c1)OCO2)C1CCN(S(=O)(=O)c2sccc2Br)CC1		inactive
O=C(NCc1ccc(F)cc1)C1CCN(S(=O)(=O)c2ccc(Br)s2)CC1	3.95	
O=C(NCc1ccc(F)cc1)C1CCN(S(=O)(=O)c2ccc(Cl)s2)CC1	6.48	
O=C(NCc1ccccc1F)C1CCN(S(=O)(=O)c2ccc(Cl)s2)CC1	3.97	
O=C(Nc1ccc2c(c1)OCO2)C1CCN(S(=O)(=O)c2ccc(Br)cc2)CC1		inactive
O=C(NCCc1ccc2c(c1)OCO2)C1CCN(S(=O)(=O)c2ccc(Br)cc2)CC1		inactive
O=C(Nc1ccc2c(c1)OCO2)C1CCN(S(=O)(=O)c2cc(Br)c(Br)s2)CC1		inactive
